# From PubChem BioAssay
# Activity calls are given as the source filed them.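 How the source made its calls, unless noted: active means inhibition at or above 50% relative to wild type and mutant plate controls; inactive means inhibition below 50%.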
# How the values were obtained:
# [1] = inhibitors of TNFa-induced NFkB p65 translocation, primary screen, imaging, HUVEC, MLSMR starter and 10KST1 sets (AID 438;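 active means inhibition above 20% together with a positive visual image hit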;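 further: compound added about 3h40 before a 20 min TNFalpha stimulation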;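 on inhibition: signal is the nuclear over cytoplasmic p65 intensity ratio per well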); conditions: HUVEC TNFa-induced p65 nuclear translocation; cell count: measured here: nuclei count (cytotoxicity indicator), at 2.08 µM; inhibition: at 2 µM, stronger effect = higher value, 0% TNFa-plus-vehicle, 100% no-TNFa wells
# [2] = inhibitors of E-selectin induction by TNFa, primary screen, imaging, HUVEC, immunofluorescence, MLSMR starter and 10KST1 sets (AID 487;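 active means visually confirmed hit in the image check and inhibition above 20%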;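 on inhibition: signal is fraction of cell area covered by stained E-selectin grains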;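 on nuclei count: 100% = median nuclei count of all wells on the same plate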); conditions: HUVEC TNFalpha-induced E-selectin immunofluorescence imaging, at 2 µM; inhibition: stronger effect = higher value; nuclei count: measured here: cell number, toxicity
# [3] = DUSP6 inhibitors restoring Erk phosphorylation by chemical complementation, primary imaging in DUSP6-transfected HeLa (AID 609;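 active means compounds giving at least 50% inhibition in the cell-based MKP-3 phosphatase rescue imaging test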;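 on inhibition: phospho-Erk level distribution per well compared with pooled transfected vehicle control wells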); conditions: HeLa MKP-3 transfected, phospho-Erk imaging KS statistic, at 10 µM, cells stimulated with TPA for 15 min
# [4] = target: Dual specificity protein phosphatase 6 (Homo sapiens) (UniProt Q16828); assay: as above; conditions: HeLa MKP-3 transfected, phospho-Erk imaging KS statistic; at 10 µM; stronger effect = higher value; cells stimulated with TPA for 15 min
# Chain of Dual specificity protein phosphatase 6 (Homo sapiens) (Q16828 whole entry, looked up): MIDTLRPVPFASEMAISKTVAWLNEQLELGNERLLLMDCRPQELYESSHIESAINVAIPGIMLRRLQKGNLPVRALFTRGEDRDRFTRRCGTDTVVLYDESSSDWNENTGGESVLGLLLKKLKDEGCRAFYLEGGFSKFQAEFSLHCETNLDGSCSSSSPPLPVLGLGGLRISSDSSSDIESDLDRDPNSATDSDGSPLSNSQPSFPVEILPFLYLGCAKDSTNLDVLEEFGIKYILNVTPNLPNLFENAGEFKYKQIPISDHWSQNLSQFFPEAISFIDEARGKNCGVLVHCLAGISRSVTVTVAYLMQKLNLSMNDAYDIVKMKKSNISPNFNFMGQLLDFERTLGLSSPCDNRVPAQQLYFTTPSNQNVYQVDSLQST
# [5] = target: Voltage-gated potassium channel subunit beta-2 (Rattus norvegicus) (UniProt P62483); assay: KvBeta enzyme negative modulators, primary screen, biochemical, NADPH fluorescence (AID 622;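 active means fluorescence slope higher than the sample average by over 3 SD, cut at about -0.22 in these data, passing the limit was not always enough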;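 further: slope of raw intensity against log time taken from 70 to 1610 s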); conditions: recombinant KvBeta, 4-cyanobenzaldehyde reduction, at 10 µM, stronger effect = higher value
# Chain of Voltage-gated potassium channel subunit beta-2 (Rattus norvegicus) (P62483 whole entry, looked up): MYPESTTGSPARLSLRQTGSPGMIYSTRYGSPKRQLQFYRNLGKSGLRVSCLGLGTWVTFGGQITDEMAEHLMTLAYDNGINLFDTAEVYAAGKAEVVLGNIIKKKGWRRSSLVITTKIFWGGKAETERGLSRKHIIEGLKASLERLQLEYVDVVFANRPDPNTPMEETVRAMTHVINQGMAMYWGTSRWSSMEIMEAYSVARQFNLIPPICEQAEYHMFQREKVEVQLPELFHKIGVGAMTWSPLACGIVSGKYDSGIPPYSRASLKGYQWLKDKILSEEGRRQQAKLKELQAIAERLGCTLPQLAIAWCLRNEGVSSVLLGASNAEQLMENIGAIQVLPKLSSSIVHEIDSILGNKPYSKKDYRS
# [6] = target: Voltage-gated potassium channel subunit beta-2 (Rattus norvegicus) (UniProt P62483); assay: KvBeta positive modulators, primary screen, biochemical, NADPH fluorescence (AID 623;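 active means NADPH fluorescence slope more negative than the mean of all samples by about 3 SD, 99.7% confidence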;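 further: fluorescence intensity change per second fitted from 20 to 320 s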); conditions: Recombinant KvBeta, NADPH fluorescence decrease slope, 10 min; at 10 µM; stronger effect = lower value
# [7] = target: Alpha-2C adrenergic receptor (Homo sapiens) (UniProt P18825); assay: modulators of alpha2C/GIRK thallium flux, primary screen, cell-based, HEK293 alpha2C/GIRK1/2 (AID 624;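 active means fluorescence slope after compound addition differing from the mean of all screened samples at 99.7% confidence, in either direction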;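 further: slope of fluorescence ratio to pre-addition baseline per second over 15 to 24 s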); conditions: thallium flux BTC fluorescence, at 10 µM, actives lie on both sides
# Chain of Alpha-2C adrenergic receptor (Homo sapiens) (P18825 whole entry, looked up): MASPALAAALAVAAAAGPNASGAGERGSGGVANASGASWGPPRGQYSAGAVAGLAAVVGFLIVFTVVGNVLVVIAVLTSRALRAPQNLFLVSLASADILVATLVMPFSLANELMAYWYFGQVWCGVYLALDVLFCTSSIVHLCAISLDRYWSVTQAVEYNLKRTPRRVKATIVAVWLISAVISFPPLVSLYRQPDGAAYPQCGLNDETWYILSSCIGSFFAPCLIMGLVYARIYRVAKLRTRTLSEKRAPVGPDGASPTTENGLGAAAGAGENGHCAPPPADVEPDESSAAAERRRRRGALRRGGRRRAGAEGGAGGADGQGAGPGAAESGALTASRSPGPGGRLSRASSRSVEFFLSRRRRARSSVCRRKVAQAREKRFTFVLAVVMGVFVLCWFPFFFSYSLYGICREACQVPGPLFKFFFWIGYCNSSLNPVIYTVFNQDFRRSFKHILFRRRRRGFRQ
# [8] = inhibitors of larval lipid processing in zebrafish, primary screen, whole organism, PED6 fluorescence, gall bladder and intestine (AID 686;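 active means a full or partial loss of lipid-probe fluorescence in the fish gall bladder, intestine or both, judged by eye; inactive means no fluorescence loss, or compound toxic to the fish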;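 further: larvae 5 to 7 days old with five fish per well; signal comes from phospholipase A2 cleavage of quenched PED6 carried via bile; overnight exposure to compound and PED6 before scoring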); conditions: Zebrafish larvae PED6 lipid processing, fluorescence scoring; screened at 20 µM (by protocol)
# Summary of the method: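 Also added: quenched phospholipase substrate PED6, 100 nM final, ingested by larvae; System: zebrafish larvae, 5-7 d; Quantity: 5 larvae per well; Compound: 20 µM single dose; Schedule: overnight compound and PED6 incubation; Read-out: visual per-well fluorescence inhibition score; Measured by: By-eye fluorescence microscopy; Medium: E3.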
# [9] = inhibitors of Chlamydomonas gravitaxis, primary screen, whole organism, Chlamydomonas reinhardtii, WT vs cilia-less mutant, absorbance, 96-well (AID 463189); conditions: OD600 absorbance, 2 days, at 10 µM, stronger effect = higher value;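 further: 0% = wild type cc124 cells in DMSO and 100% = ciliumless bld1 mutant cells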
# [10] = measured here: cell density z-score
# [11] = measured here: nuclear c-Myc green intensity z-score
# [12] = measured here: nuclear pErk red intensity z-score, stronger effect = higher value
SMILES,cell count [1],inhibition [1],inhibition [2],nuclei count [2],"z-score [3, 10]","z-score [3, 11]","z-score [3, 12]",inhibition [4],fluorescence slope [5],NADPH fluorescence slope [6],slope [7],outcome [8],inhibition [9]
Cc1nc(NCCN)c(C#N)c2c1COC(C)(C)C2,666,-1.2% (inactive),-117% (inactive),165%,-0.432,-0.111,-0.818,1.75% (inactive),-0.506 (inactive),-1.4e-06 (inactive),0.00551 (inactive),inactive,1.63% (inactive)
N#CC1=C(SCC(=O)c2ccccc2)NC2=C(C(=O)CCC2)C1c1ccco1 (stereo unspecified),310,-8% (inactive),-43.4% (inactive),91.7%,-2.24,2.65,-0.86,1.42% (inactive),-0.435 (inactive),-3.2e-05 (inactive),0.00719 (inactive),inactive,-15.7% (inactive)
COc1ccc(C(=O)N/C(N)=N/c2nc3ccccc3o2)cc1,557,-12.2% (inactive),-140% (inactive),137%,0.0574,0.314,0.889,-3.97% (inactive),-0.499 (inactive),-3.2e-05 (inactive),0.0048 (inactive),inactive,14.5% (inactive)
COc1ccc(C2C(C#N)=C(SC)NC3=C2C(=O)CC(C)(C)C3)cc1 (stereo unspecified),369,-8.9% (inactive),-30.1% (inactive),156%,1.03,-0.788,1.1,-12.6% (inactive),-0.411 (inactive),-9.7e-05 (inactive),0.00455 (inactive),inactive,27.3% (inactive)
CC(=O)N=C(N)Sc1nc2ccccc2[nH]1,570,-2.8% (inactive),-55% (inactive),161%,-0.578,0.85,0.434,22.1% (inactive),-0.462 (inactive),-0.000171 (inactive),0.00501 (inactive),inactive,4.16% (inactive)
CCN(CC)C(=O)CN(C#N)c1nc(NC(C)C)nc(NC(C)C)n1,594,5.2% (inactive),-48.7% (inactive),173%,0.0403,2.22,-0.0328,5.65% (inactive),-0.213 (inactive),8.9e-06 (inactive),0.00592 (inactive),inactive,31.8% (inactive)
CCOC(=O)CSc1nc(N(C)C)nc(N(C)C#N)n1,570,-6.8% (inactive),-140% (inactive),113%,0.476,-0.876,-1.19,5.57% (inactive),-0.478 (inactive),-0.00031 (inactive),0.00712 (inactive),inactive,-9.74% (inactive)
CC1(C)CC(=O)C(CCCN2C(=O)c3ccccc3C2=O)C(=O)C1,527,0.1% (inactive),10.1% (inactive),93.2%,-0.253,0.312,-1.11,-5.26% (inactive),-0.379 (inactive),-1.5e-05 (inactive),0.00431 (inactive),inactive,18% (inactive)
COC(=O)c1sc(NC(=O)C(C)C)c(C(=O)OC)c1C,354,-0.5% (inactive),29.8% (inactive),93.5%,-0.757,-0.742,1.06,3.42% (inactive),-0.426 (inactive),-1.5e-05 (inactive),0.00623 (inactive),inactive,-7.45% (inactive)
CC1(C)Cc2c(sc3c2C(=O)N(c2ccccc2)C2=NCCCN23)CO1,624,-12.4% (inactive),-154% (inactive),120%,1.04,-0.486,-1.32,18.9% (inactive),-0.593 (inactive),-2e-05 (inactive),0.00454 (inactive),inactive,41.4% (inactive)
CCCCCCOC(=O)CCn1[nH]c(=O)c2ccccc2c1=O,547,-12.2% (inactive),-119% (inactive),136%,0.183,-0.855,0.203,7.93% (inactive),-0.492 (inactive),-6.3e-05 (inactive),0.0065 (inactive),inactive,27.6% (inactive)
c1ccc(N2CCN(c3nc(-c4ccccn4)nc4ccccc34)CC2)cc1,493,-5.1% (inactive),22.4% (inactive),86.2%,-1.22,1.7,1.08,-5.26% (inactive),-0.413 (inactive),-7.9e-05 (inactive),0.0043 (inactive),inactive,106% (active)
Cc1nc2c(=O)n(C)c(=O)[nH]c2n1Cc1ccccc1,465,3.5% (inactive),-59.5% (inactive),153%,0.739,0.0972,1.29,-4.7% (inactive),-0.394 (inactive),-4.2e-05 (inactive),0.00601 (inactive),inactive,-5.62% (inactive)
COc1ccccc1Cn1c2nc3ccccc3nc2c2c(=O)n(CC(C)C)cnc21,340,-7.7% (inactive),-28.2% (inactive),148%,0.356,-0.852,-0.477,-8.59% (inactive),-0.425 (inactive),-0.000144 (inactive),0.00898 (inactive),inactive,6.68% (inactive)
CCCCOc1ccc(CN(C)c2ncnc(N)n2)cc1,657,-1.7% (inactive),-51.5% (inactive),180%,-0.491,0.207,-0.506,5.57% (inactive),-0.503 (inactive),-0.00011 (inactive),0.00652 (inactive),inactive,29.8% (inactive)
COC(=O)c1ccc(OC(=O)c2ccc(OC)c(OC)c2)c(OC)c1,601,-0.3% (inactive),2.2% (inactive),142%,0.251,-0.0242,-0.151,11.4% (inactive),-0.491 (inactive),-0.000121 (inactive),0.00612 (inactive),inactive,1.14% (inactive)
CC(C)C1C(C#N)=C(N)Oc2n[nH]c(C(C)(C)C)c21 (stereo unspecified),391,-8.2% (inactive),-118% (inactive),157%,0.159,1.21,-1.21,-2.91% (inactive),-0.429 (inactive),-4.6e-05 (inactive),0.00626 (inactive),inactive,-1.5% (inactive)
CC(C)C1=C2OC(N)=C(C#N)C(C#N)=C2C(C)CC1 (stereo unspecified),361,-6.8% (inactive),-144% (inactive),150%,0.333,0.379,0.759,7.48% (inactive),-0.391 (inactive),-3.9e-05 (inactive),0.0063 (inactive),inactive,13% (inactive)
CCOC(=O)c1c(C)cccc1OCC(N)=O,638,-2.3% (inactive),13.5% (inactive),175%,-0.228,-0.623,1.22,-0.159% (inactive),-0.487 (inactive),-0.000164 (inactive),0.0049 (inactive),inactive,-5.84% (inactive)
COCCCNc1nc2c(c(=O)n(C)c(=O)n2C)n1Cc1cccc(OC)c1,434,-9.7% (inactive),-93.1% (inactive),190%,2.25,-1.46,-1.41,4.37% (inactive),-0.325 (inactive),1.1e-05 (inactive),0.00428 (inactive),inactive,-3.39% (inactive)
O=CNC(=O)c1ccccc1C(=O)O,545,-5.9% (inactive),-60.7% (inactive),162%,1.01,-0.571,-1.1,11.9% (inactive),-0.522 (inactive),-2.4e-05 (inactive),0.00526 (inactive),inactive,28.5% (inactive)
O=C1OC2CCC1(c1ccccc1)C2 (stereo unspecified),573,-7% (inactive),40.2% (inactive),137%,-1.09,0.357,0.719,-5.89% (inactive),-0.524 (inactive),-7.2e-05 (inactive),0.00472 (inactive),inactive,-4.76% (inactive)
CCOC(=O)c1[nH]c2cc3c(cc2c1NC(=O)CN1CCCCC1C)OCO3 (stereo unspecified),588,-1.8% (inactive),46.2% (inactive),167%,0.894,-1.11,-0.403,-10.5% (inactive),-0.229 (inactive),-2e-05 (inactive),0.00474 (inactive),inactive,-2.82% (inactive)
COc1ccc(Nc2oc(-c3cccs3)nc2C#N)cc1,383,2.9% (inactive),-134% (inactive),142%,1.97,-0.949,-1.32,15% (inactive),-0.352 (inactive),-1.7e-05 (inactive),0.00524 (inactive),inactive,16% (inactive)
Cc1ccc2[nH]c3c(N4CCN(Cc5ccccc5)CC4)ncnc3c2c1,328,-7.3% (inactive),-11.9% (inactive),148%,0.594,0.553,-0.309,10.5% (inactive),-0.403 (inactive),-0.000135 (inactive),0.00442 (inactive),inactive; toxic,38.4% (inactive)
c1coc(-c2nnc3sc(Cc4cccs4)nn23)c1,593,-3.5% (inactive),60.4% (inactive),98.5%,0.488,-1.26,-0.189,-13.3% (inactive),-0.5 (inactive),-4.8e-06 (inactive),0.00451 (inactive),inactive,5.83% (inactive)
CC1(C)CC(=O)c2cc(C(=O)N3CCCC(C)(C)C3)c(=O)n(-c3ccccc3)c2C1,523,-8% (inactive),-71.4% (inactive),121%,0.578,0.18,1.1,7.48% (inactive),-0.48 (inactive),-0.000165 (inactive),0.00502 (inactive),inactive,31.5% (inactive)
